Experimental data pooled from the literature.
Protocols differ between the studies behind these lines.
Organism: Mycobacterium tuberculosis
Effect on: microbial growth

Cc1ccc(-c2nc3ccc(C)cn3c2CC(=O)N(C)C)cc1 — MIC (H37RV; 5 days): 10 to 11 µM
COc1ccc2cc(-c3nc(C(C)(C)C)[nH]c3-c3ccnc(N)c3)ccc2c1 — MIC (ATCC27294 H37RV): 5.4 µM
COC(=O)c1cc(-c2cccc(NC(=O)Nc3cccc(F)c3)c2)on1 — MIC (ATCC27294 H37RV; 7 days): 2 µg/mL
O=C1C(=NNc2nc(-c3ccccc3)cs2)C(N=Cc2ccccc2Cl)=NN1c1ccccc1 — MIC (resazurin; H37RV; 5 days): 51.5 µM
O=C1COCCN1c1ccc(CO[C@@H]2COc3nc([N+](=O)[O-])cn3C2)cc1 — MIC (H37RV): 0.4 to 0.8 µg/mL
NNC(=O)c1ccncc1 — MIC: 0.03 µg/mL
Cc1ccc(C)n1-c1ccc(-c2nnc(-c3ccccc3[N+](=O)[O-])[nH]2)cc1 — MIC (broth dilution; H37RV; 21 days): 16 µg/mL
C=C[C@@H](O)C#CC#C[C@@H](O)/C=C\CCCCCCC — MIC (resazurin; ATCC35801 ERDMAN; 7 days): 6 µg/mL
NC(=O)c1cnccn1 — MIC (resazurin; H37RV): 3.12 µg/mL
CCc1nc2ccc(Cl)cn2c1C(=O)NCc1ccc(S(F)(F)(F)(F)F)cc1 — MIC (H37RV; 5 days): 0.014 µM
C[C@H]1COC2(CCN(c3nc(=O)c4cc(C(F)(F)F)cc([N+](=O)[O-])c4s3)CC2)O1 — MIC (resazurin; H37RV): < 0.39 µM
CC1SC2(CCC(c3ccccc3)CC2)N(NC(=O)c2[nH]c3ccc(Cl)cc3c2-c2ccccc2)C1=O (stereo not drawn) — MIC (ATCC27294 H37RV): 7.8 µM
CC1=NN(CNc2ccc(O)cc2)C(=O)C1=NNn1c(-c2ccccc2)nc2ccccc2c1=O — MIC (resazurin; H37RV): 53.5 µM
CN(CC[C@H](N)CC(=O)N[C@H]1C=C[C@H](n2ccc(N)nc2=O)O[C@@H]1C(=O)O)C(=N)N — MIC (H37RA): > 50 µM
O=C(C1CCCN(S(=O)(=O)c2ccccc2[N+](=O)[O-])C1)N1CCN(C(c2ccc(F)cc2)c2ccc(F)cc2)CC1 (stereo not drawn) — MIC (ATCC27294 H37RV): > 25 µg/mL
Cc1ccc(C)n1-c1ccc(-c2nnc(-c3ccc(O)cc3)[nH]2)cc1 — MIC (broth dilution; H37RV; 21 days): 16 µg/mL
CCCCCCC/C=C\[C@H](O)C#CC#C[C@@H](O)CC — MIC (resazurin; ATCC27294 H37RV; 7 days): 50.2 µg/mL
O=C(Nc1ccc2c(c1)OC(F)(F)O2)Nc1ccc(Cl)c(C(F)(F)F)c1 — MIC (H37RV): 2 µM
CO[C@H]1/C=C/O[C@@]2(C)Oc3c(C)c(O)c4c(O)c(c(/C=N/N5CCN(C)CC5)c(O)c4c3C2=O)NC(=O)/C(C)=C\C=C\[C@H](C)[C@H](O)[C@@H](C)[C@@H](O)[C@@H](C)[C@H](OC(C)=O)[C@@H]1C — MIC (broth dilution): 0.4 µg/mL
CC1CC(C)(C)CC2(C1)SCC(=O)N2NC(=O)c1[nH]c2ccc(Cl)cc2c1-c1ccccc1 (stereo not drawn) — MIC (ATCC27294 H37RV): 500 µM
COC(=O)c1cc(-c2cccc(NC(=S)Nc3ccccc3)c2)on1 — MIC (ATCC27294 H37RV; 7 days): 2 µg/mL
COC1C(O)C(n2ccc(=O)[nH]c2=O)OC1C(OC1OC(C(=O)Nc2ccc(F)c(F)c2)=CC(O)C1O)C(N)=O (stereo not drawn) — MIC (resazurin; H37RV): 1.56 µg/mL
COC(=O)c1cc(-c2cccc(NC(=O)Nc3cc(OC)ccc3OC)c2)on1 — MIC (ATCC27294 H37RV; 7 days): 0.5 µg/mL
CO[C@H]1/C=C/O[C@@]2(C)Oc3c(C)c(O)c4c(O)c(c(/C=N/N5CCN(C)CC5)c(O)c4c3C2=O)NC(=O)/C(C)=C\C=C\[C@H](C)[C@H](O)[C@@H](C)[C@@H](O)[C@@H](C)[C@H](OC(C)=O)[C@@H]1C — MIC (W4): 0.016 µM
COC(=O)c1cc(-c2cccc(NC(=O)Nc3ccc(Cl)c(Cl)c3)c2)on1 — MIC (ATCC27294 H37RV; 7 days): 0.25 µg/mL
Cc1c(Cc2ccc(F)cc2)c(=O)n2c([nH]c3ccccc32)c1C#N — MIC (broth dilution; H37RV): 2 µg/mL
O=C1C(=NNc2nc(-c3ccccc3)cs2)C(N=Cc2cccc(Cl)c2)=NN1c1ccccc1 — MIC (resazurin; H37RV): 6.25 µg/mL
CO[C@H]1/C=C/O[C@@]2(C)Oc3c(C)c(O)c4c(O)c(c(/C=N/N5CCN(C)CC5)c(O)c4c3C2=O)NC(=O)/C(C)=C\C=C\[C@H](C)[C@H](O)[C@@H](C)[C@@H](O)[C@@H](C)[C@H](OC(C)=O)[C@@H]1C — MIC (ATCC27294 H37RV): < 0.1 µg/mL
O=C1C(=NNc2nc(-c3ccccc3)cs2)C(N=Cc2ccccc2O)=NN1c1ccccc1 — MIC (resazurin; H37RV): 25 µg/mL
COC(=O)c1cc(-c2cccc(NC(=O)Nc3ccc(Cl)cc3)c2)on1 — MIC (ATCC27294 H37RV; 7 days): 2 µg/mL
CO[C@H]1/C=C/O[C@@]2(C)Oc3c(C)c(O)c4c(O)c(c(/C=N/N5CCN(C)CC5)c(O)c4c3C2=O)NC(=O)/C(C)=C\C=C\[C@H](C)[C@H](O)[C@@H](C)[C@@H](O)[C@@H](C)[C@H](OC(C)=O)[C@@H]1C — MIC (H37RV): 0.85 µg/mL
O=C(CNS(=O)(=O)c1ccc([N+](=O)[O-])cc1[N+](=O)[O-])N1CCN(C(c2ccc(F)cc2)c2ccc(F)cc2)CC1 — MIC (ATCC27294 H37RV): 25 µg/mL
C[C@H]1COc2c(N3CCN(C)CC3)c(F)cc3c(=O)c(C(=O)O)cn1c23 — MIC (resazurin; H37RA; 14 days): 0.12 µg/mL
COc1nc2ccc(Br)cc2cc1[C@@H](c1ccccc1)[C@@](O)(CCN(C)C)c1cccc2ccccc12 — MIC (resazurin; H37RV; 14 days): 0.51 µM
CC1(C)S[C@@H]2[C@H](NC(=O)[C@H](N)c3ccccc3)C(=O)N2[C@H]1C(=O)O — MIC (resazurin; H37RA; 14 days): 64 µg/mL
Cc1c(Cc2ccc(Cl)c(Cl)c2)c(=O)n2c([nH]c3ccccc32)c1C#N — MIC (broth dilution; H37RV): 0.5 µg/mL
COC(=O)c1cc(-c2cccc(NC(=S)Nc3ccc([N+](=O)[O-])cc3)c2)on1 — MIC (ATCC27294 H37RV; 7 days): 2 µg/mL
Cc1cn2c(C(=O)NCc3ccc(S(F)(F)(F)(F)F)cc3)c(C)nc2s1 — MIC (resazurin; H37RV): 0.078 µM
COC(=O)c1cc(-c2cccc(NC(=O)Nc3cccc(C#N)c3)c2)on1 — MIC (ATCC27294 H37RV; 7 days): 16 µg/mL
N#Cc1cc(C(F)(F)F)cc2c(=O)nc(N3CCN(CC4CCOC4)CC3)sc12 (stereo not drawn) — MIC (resazurin; H37RV): 1.9 µM
COC(=O)c1cc(-c2cccc(NC(=S)NC3CCCCC3)c2)on1 — MIC (ATCC27294 H37RV; 7 days): 2 µg/mL
CO[C@H]1/C=C/O[C@@]2(C)Oc3c(C)c(O)c4c(O)c(c(/C=N/N5CCN(C)CC5)c(O)c4c3C2=O)NC(=O)/C(C)=C\C=C\[C@H](C)[C@H](O)[C@@H](C)[C@@H](O)[C@@H](C)[C@H](OC(C)=O)[C@@H]1C — MIC (resazurin; H37RV; 14 days): 0.075 µM
